These results are taken from ChEMBL document CHEMBL4152308, “Synthesis and biological evaluation of novel 2-oxo-1,2-dihydroquinoline-4-carboxamide derivatives for the treatment of esophageal squamous cell carcinoma” (Eur J Med Chem, 2018).

SMILES strings stand for the structures. Active and inactive are the calls of the source. The calls are words filed in the database; no cut-off is given here.

In experiment [1] the test system is KYSE-70 cell line. Put plainly: Antiproliferative activity against human KYSE-70 cells after 72 hrs by MTT assay. It counts as functional, cell-based. The following applies: KYSE-70, 72 h. The gist of the method:
(§1)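 Cells grown as monolayers at 37 °C, 5% CO2, mycoplasma-checked, in exponential phase. Cells seeded in 96-well plates, 24 h attachment, then compound added for 72 h. MTT 0.3 mg/mL for 3 h at 37 °C, DMSO solubilization, absorbance at 570 nm. Inhibition = (1 − A/C) × 100%. IC50 from log(concentration) vs % inhibition plot; triplicate wells, SD from ≥3 independent experiments.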
Background: Formazan colour is commonly taken as a measure of viable cells.

For experiment [2], the system named is KYSE-410. Description: Antiproliferative activity against human KYSE410 cells after 72 hrs by MTT assay. The following applies: KYSE-410, 72 h. In kind it is functional, cell-based. The gist of the method: as §1
The subject of experiment [3] is KYSE-410. Description: Induction of autophagy in human KYSE410 cells assessed as increase in LC3B level at 10 to 50 uM after 24 hrs by Western blot analysis. In kind it is functional, cell-based. The essentials: (§2)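 Cells treated 24 h at indicated concentrations, with bafilomycin for induced-LC3B readouts. Lysis in RIPA with protease inhibitors, BCA protein assay, samples heated 5 min at 100 °C. Equal protein run on 15% SDS-PAGE, transferred to PVDF. Anti-LC3B primary overnight at 4 °C, GAPDH as loading control, anti-rabbit secondary, TBST washes.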

Experiment [4] has as its system KYSE-410. Description: Cell cycle arrest in human KYSE410 cells assessed as accumulation at G2 phase at 5 uM after 24 to 48 hrs by propidium iodide staining based flow cytometry (reference value: 12.2%). It counts as functional. A general note: A flow cytometer gives signals particle by particle.
Experiment [5] has as its system KYSE-410. Put plainly: Cell cycle arrest in human KYSE410 cells assessed as accumulation at G1 phase at 5 uM after 24 to 48 hrs by propidium iodide staining based flow cytometry (reference value: 65.4%). It counts as functional.
In experiment [6] the test system is KYSE-410. Description: Inhibition of autophagy in human KYSE410 cells assessed as decrease in bafilomycin-induced LC3B level at 1 to 10 uM after 24 hrs by Western blot analysis. In kind it is functional, cell-based. The gist of the method: as §2
The test system of experiment [7] is KYSE-410. Put plainly: Cell cycle arrest in human KYSE410 cells assessed as accumulation at S phase at 1 uM after 24 to 48 hrs by propidium iodide staining based flow cytometry (reference value: 22.3%). In kind it is functional.
In experiment [8] the test system is OVCAR-8. Put plainly: Antiproliferative activity against human OVCAR8 cells after 72 hrs by MTT assay. In kind it is functional, cell-based. The following applies: OVCAR-8, 72 h. The essentials: as §1
Experiment [9] deals with MIA PaCa-2. Description: Antiproliferative activity against human MIAPaCa2 cells after 72 hrs by MTT assay. In kind it is functional, cell-based. Conditions: MIA PaCa-2, 72 h. The gist of the method:
as §1

Experiment [10] concerns SK-OV-3. Put plainly: Antiproliferative activity against human SKOV3 cells after 72 hrs by MTT assay. In kind it is functional, cell-based. Conditions: SK-OV-3, 72 h. The gist of the method: as §1
Experiment [11] has as its system KYSE-410. Description: Cell cycle arrest in human KYSE410 cells assessed as accumulation at G1 phase at 1 uM after 24 to 48 hrs by propidium iodide staining based flow cytometry (reference value: 65.4%). In kind it is functional.
Experiment [12] has as its system KYSE-70 cell line. Put plainly: Inhibition of colony formation in human KYSE-70 cells at >3 uM after 7 days by crystal violet staining based assay. In kind it is functional, cell-based. The essentials:
(§3)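 Seeding at 250 cells/well in 96-well plates, attached 24 h, then serial compound dilutions added at 37 °C. Culture continued 7 days until colonies formed. Colonies washed, stained with 2% crystal violet for 1 h, then rinsed thoroughly with water.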

The test system of experiment [13] is KYSE-410. Put plainly: Cell cycle arrest in human KYSE410 cells assessed as accumulation at G2 phase at 1 uM after 24 to 48 hrs by propidium iodide staining based flow cytometry (reference value: 12.2%). It counts as functional.
The subject of experiment [14] is KYSE-410. Description: Inhibition of autophagy in human KYSE410 cells assessed as decrease in bafilomycin-induced LC3B level at 10 uM treated at 1 hr post proteasome inhibitor MG132 treatment measured after 24 hrs by Western blot analysis. In kind it is functional, cell-based. The gist of the method:
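KYSE410 cells pretreated 1 h with 10 µM MG132 (proteasome inhibitor), then compound at 10 µM for 24 h. Lysis in RIPA with protease inhibitors, BCA quantification, equal protein on 15% SDS-PAGE, PVDF transfer. Anti-LC3B overnight at 4 °C, anti-rabbit secondary, GAPDH as loading reference.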
(A western blot detects proteins with antibodies after separation by electrophoresis.)

Experiment [15] relates to KYSE-410. Put plainly: Inhibition of colony formation in human KYSE410 cells at >3 uM after 7 days by crystal violet staining based assay. In kind it is functional, cell-based. The essentials:
as §3

Experiment [16] relates to KYSE-410. Put plainly: Inhibition of autophagy in human KYSE410 cells assessed as decrease in bafilomycin-induced LC3B level after 24 hrs by Western blot analysis. In kind it is functional, cell-based. The essentials: as §2
In experiment [17] the test system is MIA PaCa-2. Put plainly: Inhibition of autophagy in human MIAPaCa2 cells assessed as decrease in bafilomycin-induced LC3B level at 1 to 10 uM after 24 hrs by Western blot analysis. It counts as functional, cell-based. The essentials:
as §2

The subject of experiment [18] is KYSE-410. Description: Cell cycle arrest in human KYSE410 cells assessed as accumulation at S phase at 5 uM after 24 to 48 hrs by propidium iodide staining based flow cytometry (reference value: 22.3%). It counts as functional.
Experiment [19] deals with KYSE-410. Description: Inhibition of colony formation in human KYSE410 cells at 0.4 to 30 uM after 7 days by crystal violet staining based assay. It counts as functional, cell-based. The essentials:
as §3

Experiment [20] concerns KYSE-70 cell line. Description: Inhibition of colony formation in human KYSE-70 cells at 0.4 to 30 uM after 7 days by crystal violet staining based assay. In kind it is functional, cell-based. The gist of the method:
as §3

As to `CCN(CC)CCCC(C)Nc1ccc2c(C(=O)Nc3cccc(F)c3)cc(=O)[nH]c2c1` (stereo not given), the IC50 in [1] and in experiment [2] was over 20 µM throughout. For the same compound, the outcome in experiment [3] was Active.

Take `O=C(Nc1cc(F)cc(F)c1)c1cc(=O)[nH]c2cc(Br)ccc12`: the Activity was found to be 19.8% in [4]; 57.2% in experiment [5]; 21.2% in experiment [7]; 64.2% in experiment [11]; 14.6% in experiment [13]; 23% in experiment [18]. The inhibition result in [6], in experiment [12], in experiment [15] and in [17] was “Active” in each case. Also, the concentration for half-maximal inhibition (IC50) (usually the concentration needed to halve the response being measured) is 10.7 µM in experiment [1]; 12.1 µM in experiment [8]; 7.8 µM in experiment [9]; 11.2 µM in experiment [2]; 10.8 µM in experiment [10]. Moreover, in experiment [14], the inhibition entry was “inactive”. Further, the inhibition result in [16] is “Dose-dependent effect”.

Regarding `O=C(Nc1cccc(F)c1)c1cc(=O)[nH]c2cc(Br)ccc12`, the Activity in experiment [4] came out at 22.4%; in experiment [5], 53.6%; in experiment [7], 25.1%; in experiment [11] it was 61.9%; in [13], 13%; in experiment [18], 24%. The inhibition result in experiment [6] and in experiment [17] was “Active” in each case. Moreover, the IC50 in experiment [1] was found to be 8.9 µM; in experiment [8], 5.8 µM; in experiment [9] it was 7.5 µM; in experiment [2], 7.3 µM; in experiment [10], 10.6 µM.

Consider `CC(C)(C)c1ccc(NC(=O)c2cc(=O)[nH]c3cc(Br)ccc23)cc1`, for which the inhibition entry in [19] and in [20] was “inactive” in each case. Also, the IC50 in experiment [1] and in [2] was over 20 µM each time.

`CCN(CC)CCCC(C)Nc1ccc(NC(=O)c2cc(=O)[nH]c3cc(F)ccc23)cc1F` (stereo not given): the IC50 in experiment [1] and in [2] was over 20 µM each time. Moreover, the outcome in experiment [3] was Active.
